We go through two compounds from PMC10918659 (ACS Omega, 2024).

Series [1] in a line: Serum biochemical parameters during NNK lung cancer induction. The format is in vivo, Sprague-Dawley rats. Summed up:
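NNK was given to Sprague-Dawley rats (200–250 g) as […]. Tail-vein blood was clotted 30 min at RT, spun 20 min at 1200 rpm, and serum stored at −80 °C. TBARS: TCA/TBA/HCl at 95 °C for 15 min, […]. SOD: epinephrine in carbonate buffer pH 9.2, A295, reported as units/mg protein.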

For series [2] the following is noted: cited from earlier work.
A further series in a line: Pharmacokinetic study. Type of series: in vivo, Sprague-Dawley rats. The following applies: for Cmax / MRT / Tmax / half-life: Sprague-Dawley, rat, inhaled or intranasal, 3.5 mg/kg; for Frel: relative to silibinin solution; for AUCtotal / CL: silibinin 3.5 mg/kg, NPs 2.5 mg/kg by microspray aerosolizer.
The nature of a further series: Toxicity experiment. Type of series: in vivo, Sprague-Dawley rats. The settings on record: daily for 2 weeks; SB 3.5 mg/kg, NPs 2.5 mg/kg. The method in brief: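 Sprague-Dawley rats, n = 6 per group, were dosed daily for 2 weeks with free test compound (3.5 mg/kg), folate-conjugated nanoparticles (2.5 mg/kg), or saline via the caudal vein. Food and water were given freely. After 2 weeks, rats were sacrificed and lungs, liver, kidneys and spleen were weighed. Body-weight gain was recorded, and the organ index (mg/g) was calculated from organ weights.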

Where two headings read alike, the source gives them in different places.

Take `CN(CCCC(=O)c1cccnc1)N=O` [NNK, 4-(methylnitrosamino)-1-(3-pyridyl)-1-butanone]: the “increase of MDA content in sera vs control” value in series [1] (2 months) was 4.21%; in series [1] (3 months), 21.4%; in series [1] (4 months), 35.16%. In addition, the “reduction of SOD activity vs control” value in series [1] (2 months) is given as 10.437%; in series [1] (3 months), 29.16%; in series [1] (4 months), 45.21%.
A word on the Tmax: it is the time at which the peak concentration occurs. One may read the half-life as the time in which the quantity being followed falls by half. By Cmax is commonly meant the highest concentration seen after dosing. One may read the MRT as a mean duration of stay, worked out from the concentration-time curve. Regarding `COc1cc(C2Oc3cc([C@H]4Oc5cc(O)cc(O)c5C(=O)[C@@H]4O)ccc3OC2CO)ccc1O` (stereo partly drawn) [silibinin], in series [2] (after oral administration), the Tmax is 2 to 4 h and the half-life was 6 h. Further, the “oral rate of absorption” value in series [2] (conventional silibinin) is 23–47%. Further, in the series “Pharmacokinetic study” (lung), the Cmax came out at 32500 ± 25800 ng/mL, the MRT was determined as 3.88 ± 0.87 h, the Tmax was 1 ± 2.21 h and the half-life was 258 ± 34.8 min. In the series “Pharmacokinetic study” (plasma), the concentration peaked (Cmax) at 23600 ± 13200 ng/mL, the MRT is 4.25 ± 1.05 h, the Tmax was found to be 1 ± 2.21 h and the half-life is 534 ± 75 min. Besides, the “time to reach peak” value in the series “Pharmacokinetic study” (plasma) is 1 h. In the series “Pharmacokinetic study” (lung kinetics), this compound yielded a Frel of 1, an AUCtotal of 745.2 ± 102.5 µg·h/mL and a CL of 0.57 ± 1.02 h⁻¹. Moreover, in “Pharmacokinetic study” (lungs), the “time to reach peak” value is recorded as 1 h. In “Pharmacokinetic study” (plasma kinetics), this compound came in with a Frel of 1, an AUCtotal of 978.5 ± 118.52 µg·h/mL and a CL of 0.87 ± 0.89 h⁻¹. In “Toxicity experiment”, this compound had an increment in weight of 29.85 ± 3.21 g, a kidney organ index of 3.78 mg/g, a liver organ index of 39.52 mg/g and a lung organ index of 6.27 mg/g. Further, the spleen organ index in the series “Toxicity experiment” is given as 7.42 mg/g.
